Data set [1] concerns COS-1. The experiment in a line: Binding affinity to mCherry labelled GRTH (unknown origin) expressed in COS-1 cells assessed as increase in fluorescence intensity of donor peptide FITC in bleached region at 15 uM followed by acceptor photobleaching measured after 16 hrs by inverted microscope based live cell imaging analysis. The settings on record: Homo sapiens. The procedure, abridged: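 COS-1 cells carrying an mCherry-human GRTH fusion, in glass-bottom dishes, exposed to 15 μM FITC-labelled peptide for 16 h, then imaged live. mCherry was excited at 561 nm and FITC at 488 nm (emission 500–550 nm). ROIs were bleached in the acceptor channel at 514 nm, 100% power, 10 iterations. FRET efficiency E% = 100 × (FITC postbleach − FITC prebleach)/FITC postbleach.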

The subject of data set [2] is COS-1. The experiment in a line: Inhibition of PKA-induced GRTH phosphorylation (unknown origin) expressed in COS-1 cells at 100 uM stimulated with PKA for 24 hrs followed by peptide addition and incubated overnight by Western blot analysis. Type of data set: cell-based. The settings on record: Homo sapiens. The procedure, abridged: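 Stable GRTH COS-1 cells at 0.3 × 10^6/well were transfected with PKAα catalytic subunit plasmid (3 μg/well), or with empty plasmid, and grown 24 h. Peptide was then added at 100 μM overnight at 37 °C. pGRTH was detected by western blot with phospho-specific antibody (1:1000) and normalized to β-actin; three experiments.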
On the technique in general: In western blotting, separated proteins are transferred to a membrane and probed.

Data set [3] in a line: Drug uptake in nucleus of African green monkey COS-1 cells assessed as compound accumulation in nucleus at 20 uM incubated for 4 hrs in presence of FITC-labelled peptide by DAPI staining based inverted phase contrast fluorescence microscope analysis. The class given is ADME, subcellular. Particulars: chlorocebus aethiops, cos-1, 4 h. The procedure, abridged: (§1)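 Stable GRTH-expressing COS-1 cells grown overnight on coverslips, then given 20 μM FITC-tagged peptide for 4 h. After PBS wash they were fixed in 50% then 100% methanol, 1 min each, and mounted with DAPI. Green signal in cytoplasm and nucleus was viewed by inverted fluorescence microscopy.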

The nature of data set [4]: Drug uptake in cytoplasm of African green monkey COS-1 cells assessed as compound accumulation in cytoplasm at 20 uM incubated for 4 hrs in presence of FITC-labelled peptide by DAPI staining based inverted phase contrast fluorescence microscope analysis. Type of data set: ADME, subcellular. The settings on record: chlorocebus aethiops, cos-1, 4 h. The procedure, abridged: as §1

Data set [5] relates to COS-1. The data set is described as follows: Binding affinity to GRTH (unknown origin) expressed in COS-1 cell lysate assessed as thermostabilization of protein at 40 uM incubated for 16 hrs followed by heating at 40 to 70 degree C for 3 mins by CETSA based western blot analysis. Type of data set: subcellular. Particulars: Homo sapiens. The gist of the method:
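Lysate of COS-1 cells stably carrying human GRTH-V5-His, made with protease/phosphatase inhibitor and cleared by centrifugation, then diluted in lysis buffer. Peptide added to 40 μM and rotated 16 h at 4 °C. Aliquots were heated 3 min at 40–70 °C and cooled 3 min at room temperature, then spun. Soluble non-phospho GRTH was read by western blot; 40 °C sample served as reference; n = 3.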

Data set [6] deals with COS-1. The experiment in a line: Inhibition of GRTH phosphorylation (unknown origin) expressed in COS-1 cells assessed as reduction in pGRTH protein level at 5 to 100 uM measured after 16 hrs by western blot analysis. The settings on record: Homo sapiens, dose 5-100 µM. Type of data set: cell-based. The gist of the method: (§2)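 COS-1 cells stably expressing human GRTH-V5-His at ~90% confluence. Peptides dissolved in water and given at 5, 20, 60 or 100 μM for 16 h, or at 100 μM for 4, 8, 16 or 24 h. 30 μg protein per sample was blotted with a rabbit phospho-T239-specific GRTH antibody. 61 kDa pGRTH band normalized to β-actin; three independent experiments; ANOVA with Tukey test.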

A short description of data set [7]: Drug uptake in mouse seminiferous tubule of testis at 100 uM incubated for 16 hrs by immunofluorescence microscopic analysis. Type of data set: ADME, tissue-based. Particulars: in vitro. The procedure, abridged: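 Seminiferous tubules from decapsulated testes of 90-day-old mice were segmented and placed in medium 199. After 4 h, 100 μM FITC-tagged peptide was added for 16 h. Tubules were PBS-washed, mounted with antifade and imaged by fluorescence microscopy.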

For data set [8], the species on record is Mus musculus. The experiment in a line: Inhibition of GRTH phosphorylation in mouse seminiferous tubule of testis assessed as reduction in pGRTH protein level at 100 uM measured after 16 hrs by western blot analysis. Type of data set: tissue-based. The gist of the method: (§3)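 Seminiferous tubules from adult mice (90 days old) in medium 199, 4 h, then 100 μM peptide for 16 h. Lysates were blotted with phospho-specific GRTH antibody. pGRTH band normalized to β-actin and compared with untreated tubules; n = 3.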

Data set [9] deals with COS-1. The experiment in a line: Inhibition of GRTH phosphorylation (unknown origin) expressed in COS-1 cells assessed as reduction in pGRTH protein level measured after 16 hrs by western blot analysis. Type of data set: cell-based. Particulars: Homo sapiens. The gist of the method:
as §2

For data set [10], the system named is COS-1. The data set is described as follows: Inhibition of GRTH phosphorylation (unknown origin) expressed in COS-1 cells assessed as reduction in pGRTH protein level at 100 uM measured after 8 to 16 hrs by western blot analysis. The class given is cell-based. Particulars: Homo sapiens, time 8-16 hrs. The gist of the method: as §2
Data set [11] has as its system COS-1. The data set is described as follows: Cytotoxicity against African green monkey COS-1 cell assessed as reduction in cell viability incubated for 24 hrs by CellTiter 96 non-radioactive cell proliferation assay. Type of data set: cell-based. The settings on record: Chlorocebus aethiops, COS-1, 24 h. The procedure, abridged: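 COS-1 cells stably expressing human GRTH, seeded at 0.01 × 10^6/well and left 16 h. Peptides at 10, 50, 100, 250 and 500 μM for 24 h at 37 °C with 5% CO2. Tetrazolium dye was then added for 4 h, reaction stopped, absorbance read at 570 nm. Viability taken as % of control OD; IC50 by linear regression of dose–response.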

The subject of data set [12] is COS-1. The data set is described as follows: Inhibition of GRTH phosphorylation (unknown origin) expressed in COS-1 cells assessed as reduction in pGRTH protein level at 100 uM measured after 24 hrs by western blot analysis. Type of data set: cell-based. The settings on record: Homo sapiens. The procedure, abridged: as §2
In data set [13] the test system is COS-1. The experiment in a line: Inhibition of GRTH phosphorylation (unknown origin) expressed in COS-1 cells assessed as reduction in pGRTH protein level at 100 uM measured after 16 to 24 hrs by western blot analysis. The class given is cell-based. The settings on record: Homo sapiens, time 16-24 hrs. The procedure, abridged:
as §2

Data set [14] is filed under the species Mus musculus. The experiment in a line: Inhibition of GRTH phosphorylation in mouse seminiferous tubule of testis assessed as reduction in pGRTH protein level at 100 uM measured after 16 hrs by western blot analysis relative to control. Type of data set: tissue-based. The procedure, abridged:
as §3

Each structure is given as a SMILES string. Activity calls are given as the source filed them. No cut-off for these calls is given here. Where a SMILES comes first, the peptide text is derived from it. [ ]: non-standard residue; d: D form. The star is where a group is joined. FITC = O=C1OC2(c3ccc(O)cc3Oc3cc(O)ccc32)c2ccc(NC(=S)*)cc21; 2Nal = N[C@@H](Cc1ccc2ccccc2c1)C(=O)O; AEEA = NCCOCCOCC(=O)O

From ChEMBL document CHEMBL5030548, “Blockade of GRTH/DDX25 Phosphorylation by Cyclic Peptides Provides an Avenue for Developing a Nonhormonal Male Contraceptive” (J Med Chem, 2021) come the findings set out here.

The inhibition is the percentage by which the read-out fell short of the control. For `O=C(O)CC[C@@H]1NC(=O)CNC(=O)[C@H](Cc2ccc3ccccc3c2)NC(=O)[C@H](Cc2ccccc2)NC(=O)COCCOCCNC(=O)[C@H](CCCCNC(=S)Nc2ccc3c(c2)C(=O)OC32c3ccc(O)cc3Oc3cc(O)ccc32)NC(=O)[C@H](CCC(=O)O)NC(=O)[C@H](CCC(=O)O)NC1=O` (cyclo([2Nal]GEEEK(FITC)[AEEA]F)), the outcome in data set [1] and in data set [5] was inactive. The inhibition result in [2], in data set [6] and in [8] was “inactive” each time. Besides, the Drug uptake result in [3], in [4] and in [7] was “Active” throughout.

As for `N=C(N)NCCC[C@@H]1NC(=O)CNC(=O)CNC(=O)CNC(=O)COCCOCCNC(=O)[C@H](CCCCNC(=S)Nc2ccc3c(c2)C(=O)OC32c3ccc(O)cc3Oc3cc(O)ccc32)NC(=O)[C@H](CCCNC(=N)N)NC(=O)[C@H](CCCNC(=N)N)NC1=O` (cyclo([AEEA]GGGRRRK(FITC))), the Drug uptake entry in data set [3], in data set [4] and in [7] was “Active” in each case. The inhibition result in data set [6] and in data set [8] was “inactive” in each case.

What is called IC50 is the concentration needed to halve the response being measured. Regarding `N=C(N)NCCC[C@@H]1NC(=O)CNC(=O)[C@H](Cc2ccc3ccccc3c2)NC(=O)[C@H](Cc2ccccc2)NC(=O)COCCOCCNC(=O)[C@H](CCCCNC(=S)Nc2ccc3c(c2)C(=O)OC32c3ccc(O)cc3Oc3cc(O)ccc32)NC(=O)[C@H](CCCNC(=N)N)NC(=O)[C@H](CCCNC(=N)N)NC1=O` (cyclo([2Nal]GRRRK(FITC)[AEEA]F)), in data set [9], the inhibition entry was “Dose-Dependent Effect”. The outcome in data set [1] and in data set [5] was Active. Besides, the inhibition result in [2], in data set [10] and in [12] was “Active” in each case. For the same compound, the IC50 in data set [11] was determined as 312 µM. Further, the Drug uptake entry in data set [3], in data set [4] and in data set [7] was “Active” throughout.

In the case of `N=C(N)NCCC[C@H](NC(=O)CNC(=O)[C@H](Cc1ccc2ccccc2c1)NC(=O)[C@@H](N)Cc1ccccc1)C(=O)N[C@@H](CCCNC(=N)N)C(=O)N[C@@H](CCCNC(=N)N)C(=O)N[C@@H](CCCCNC(=S)Nc1ccc2c(c1)C(=O)OC21c2ccc(O)cc2Oc2cc(O)ccc21)C(=O)NCCOCCOCC(=O)O` (H-F[2Nal]GRRRK(FITC)[AEEA]-OH), the figures for the Drug uptake result in [3], in [4] and in [7] were “Not Active”, “Not Active” and “Active”, respectively. For the same compound, the inhibition entry in data set [6] and in data set [8] was “inactive” each time.

As for `N=C(N)NCCC[C@@H]1NC(=O)CNC(=O)[C@H](Cc2ccc3ccccc3c2)NC(=O)[C@H](Cc2ccccc2)NC(=O)COCCOCCNC(=O)CNC(=O)[C@H](CCCNC(=N)N)NC(=O)[C@H](CCCNC(=N)N)NC1=O` (cyclo([2Nal]GRRRG[AEEA]F)), in data set [9], the inhibition result is “Dose-Dependent Effect”. Besides, in [11], the 50% inhibitory concentration (IC50) is 392 µM. The inhibition result in data set [12] and in [13] was “Active” in each case.

As for `N=C(N)NCCC[C@@H]1NC(=O)CNC(=O)[C@H](Cc2ccc3ccccc3c2)NC(=O)[C@H](Cc2ccccc2)NC(=O)COCCOCCNC(=O)[C@@H](CCCCNC(=S)Nc2ccc3c(c2)C(=O)OC32c3ccc(O)cc3Oc3cc(O)ccc32)NC(=O)[C@H](CCCNC(=N)N)NC(=O)[C@H](CCCNC(=N)N)NC1=O` (cyclo([2Nal]GRRR[dK](FITC)[AEEA]F)), the inhibition entry is “Dose-Dependent Effect” in [9] and 60% in data set [14]. Also, the result in [1] and in data set [5] was Active. Besides, the inhibition entry in data set [2] and in [10] was “Active” each time. For the same compound, the IC50 in data set [11] was 333 µM. In addition, the Drug uptake result in data set [3], in data set [4] and in data set [7] was “Active” in each case. Moreover, the inhibition result in data set [12] was “inactive”.
